From ChEMBL document CHEMBL1125740, “Heterocyclic quinones. 17. A new in vivo active antineoplastic drug: 6,7-bis(1-aziridinyl)-4-[[3-(N,N-dimethylamino)propyl]amino]-5,8- quinazolinedione” (J Med Chem, 1991)

Assays:
[1] = tested on: B16; assay: Compound was evaluated in vivo for antitumor activity against B16 melanoma 2 after injecting the compound intravenously for toxicity related death.; assay type: functional, Mus musculus
[2] = Compound was evaluated in vivo for antitumor activity against Glasgow osteogenic sarcoma after injecting the compound intravenously for median tumor burden; assay type: functional, Mus musculus
How it was run: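 Glasgow osteogenic sarcoma in C57Bl/6-derived hosts: 30-60 mg fragments implanted sc by trocar on day 0. Drug given iv on days 3, 6 and 9, 7 mice per group. Tumors measured by caliper. Median tumor burden recorded on day 10. Body weight change per mouse recorded at nadir. Toxicity-related deaths counted.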

[3] = tested on: M5076; assay: Compound was evaluated in vivo for antitumor activity against M5076 after injecting the compound intravenously for percent T/C; assay type: functional, Mus musculus
[4] = tested on: L1210; assay: Compound was evaluated in vivo for antitumor activity after intraperitoneal administration against L1210(935) for mortality range at an optimal dose of 0.25 mg/kg/injection at 1,4,7,11day schedule.; assay type: functional, Mus musculus
How it was run: (§1)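 L1210 leukemia, maintained in DBA/2 mice, was given ip as 10⁵ cells on day 0 to F1 hybrid or strain-of-origin mice over 18 g, in groups of 8. Dosing was ip from day 1, and mortality was checked daily. Median day of death counts dying mice only. %ILS = 100×(treated − control median day of death)/control median. Tumor-free survivors were counted on day 60. Weight change is g/mouse at nadir.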

[5] = tested on: L1210; assay: Compound was evaluated in vivo for antitumor activity after intraperitoneal administration against L1210(935) for median day of death at an optimal dose of 0.125 mg/kg/injection at 1,4,7,11day schedule.; assay type: functional, Mus musculus; how it was run: as §1
[6] = tested on: L1210; assay: Compound was evaluated in vivo for antitumor activity after intraperitoneal administration against L1210(935) for median day of death at an optimal dose of 0.25 mg/kg/injection at 1,4,7,11day schedule.; assay type: functional, Mus musculus; how it was run: as §1
[7] = tested on: L1210; assay: Compound was evaluated in vivo for antitumor activity after intraperitoneal administration against L1210(935)for change in body weight at an optimal dose of 0.25 mg/kg/injection at 1,4,7,11day schedule.; assay type: functional, Mus musculus; how it was run: as §1
[8] = tested on: L1210; assay: Compound was evaluated in vivo for antitumor activity after intraperitoneal administration against L1210(935) for median day of death at an optimal dose of 1 mg/kg/injection at 1 day schedule.; assay type: functional, Mus musculus; how it was run: as §1
[9] = tested on: L1210; assay: Compound was evaluated in vivo for antitumor activity after intraperitoneal administration against L1210(935) for mortality range at an optimal dose of 0.125 mg/kg/injection at 1,4,7,11day schedule.; assay type: functional, Mus musculus; how it was run: as §1
[10] = tested on: L1210; assay: Compound was evaluated in vivo for antitumor activity after intraperitoneal administration against L1210(935) for total dose at an optimal dose of 0.125 mg/kg/injection at 1,4,7,11day schedule.; assay type: functional, Mus musculus; how it was run: as §1
[11] = tested on: L1210; assay: Compound was evaluated in vivo for antitumor activity after intraperitoneal administration against L1210(935) for total dose at an optimal dose of 0.25 mg/kg/injection at 1,4,7,11day schedule.; assay type: functional, Mus musculus; how it was run: as §1
[12] = tested on: L1210; assay: Compound was evaluated in vivo for antitumor activity after intraperitoneal administration against L1210(935)for % increase in life span at an optimal dose of 0.5 mg/kg/injection at 1,4,7,11day schedule.; assay type: functional; settings: Mus musculus, L1210, ip; how it was run: as §1
[13] = Compound was evaluated in vivo for antitumor activity against Lewis Lung cercinoma after injecting the compound intravenously for toxicity related death.; assay type: functional, Mus musculus
How it was run: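 Lewis lung carcinoma: 10^6 cells implanted im into C57Bl/6-derived hosts. Drug given iv on days 5, 9 and 13, 10 mice per group. Median tumor burden and weight nadir recorded. Survivors were killed on day 19, and their lungs were fixed in Fekete solution so that macroscopic metastases could be counted.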

[14] = tested on: P388; assay: Compound was evaluated in vivo for antitumor activity after intraperitoneal administration against P388/L-PAM(12) for % increase in life span at an optimal dose of 0.75 mg/kg/injection; assay type: functional; settings: Mus musculus, P388, ip
[15] = tested on: P388; assay: Compound was evaluated in vivo for antitumor activity after intraperitoneal administration against P388/L-PAM(14) for tumor free survivors at an optimal dose of 0.1 mg/kg/injection at 1,2,3,4 day schedule.; assay type: functional, Mus musculus
[16] = tested on: P388; assay: Compound was evaluated in vivo for antitumor activity after intraperitoneal administration against P388/L-PAM(14) for tumor free survivors at an optimal dose of 0.5 mg/kg/injection at one day schedule on day 60; assay type: functional, Mus musculus
[17] = tested on: P388; assay: Compound was evaluated in vivo for antitumor activity after intraperitoneal administration against P388/L-PAM(14) for total dose at an optimal dose of 0.125 mg/kg/injection at 1,4,7,11 day schedule.; assay type: functional, Mus musculus
[18] = tested on: P388; assay: Compound was evaluated in vivo for antitumor activity after intraperitoneal administration against P388/L-PAM(14) for total dose at an optimal dose of 0.2 mg/kg/injection at 1,2,3,4 day schedule.; assay type: functional, Mus musculus
[19] = tested on: P388; assay: Compound was evaluated in vivo for antitumor activity after intraperitoneal administration against P388/L-PAM(14) for total dose at an optimal dose of 0.4 mg/kg/injection at 1,2,3,4 day schedule.; assay type: functional, Mus musculus
[20] = tested on: P388; assay: Compound was evaluated in vivo for antitumor activity after intraperitoneal administration against P388/L-PAM(12) for tumor free survivors at an optimal dose of 0.75 mg/kg/injection; assay type: functional, Mus musculus
[21] = tested on: P388; assay: Compound was evaluated in vivo for antitumor activity after intraperitoneal administration against P388/L-PAM(14) for total dose at an optimal dose of 0.5 mg/kg/injection at one day schedule.; assay type: functional, Mus musculus
[22] = tested on: P388; assay: Compound was evaluated in vivo for antitumor activity after intraperitoneal administration against P388/L-PAM(14) for % increase in life span at an optimal dose of 0.25 mg/kg/injection at 1,4,7,11 day schedule.; assay type: functional; settings: Mus musculus, P388, ip
[23] = tested on: P388; assay: Compound was evaluated in vivo for antitumor activity after intraperitoneal administration against P388 (1313) for tumor free survivors at an optimal dose of 0.2 mg/kg/injection; assay type: functional, Mus musculus
[24] = tested on: P388; assay: Compound was evaluated in vivo for antitumor activity after intraperitoneal administration against P388 (1313) for tumor free survivors at an optimal dose of 0.4 mg/kg/injection; assay type: functional, Mus musculus
[25] = tested on: P388; assay: Compound was evaluated in vivo for antitumor activity after intraperitoneal administration against P388/L-PAM(14) for tumor free survivors at an optimal dose of 0.125 mg/kg/injection at 1,4,7,11 day schedule.; assay type: functional, Mus musculus
[26] = tested on: P388; assay: Compound was evaluated in vivo for antitumor activity after intraperitoneal administration against P388 (1313) for change in body weight at an optimal dose of 0.4 mg/kg/injection; assay type: functional, Mus musculus
[27] = tested on: P388; assay: Compound was evaluated in vivo for antitumor activity after intraperitoneal administration against P388 (1313) for % increase in life span at an optimal dose of 0.25 mg/kg/injection; assay type: functional; settings: Mus musculus, P388, ip
[28] = tested on: P388; assay: Compound was evaluated in vivo for antitumor activity after intraperitoneal administration against P388 (1313) for % increase in life span at an optimal dose of 0.5 mg/kg/injection; assay type: functional; settings: Mus musculus, P388, ip
[29] = Compound was evaluated in vivo for antitumor activity against mammary adenocarcinoma 16/C after injecting the compound intravenously for toxicity related death.; assay type: functional, Mus musculus
How it was run: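 30-60 mg tumor fragments implanted sc by trocar on day 0 into C57Bl/6-derived hosts (B16) or C3H/He-derived hosts (16/C). Drug given iv on days 6, 9 and 13 (B16) or 6, 9 and 12 (16/C), 10 mice per group. Tumors measured by caliper. T/C % taken from median tumor burden of treated vs control groups on day 15 (B16) or day 14 (16/C). Body weight change per mouse recorded at nadir.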

CN(C)CCCNc1ncnc2c1C(=O)C(N1CC1)=C(N1CC1)C2=O
Toxicity [1]: 0
Tumor burden [2]: 40 mg
T/C [3]: 58%
Mortality [4]: 14 days
Median day of death [5]: 13
Median day of death [6]: 13
Change in body weight [7]: 1.6 g mouse-1
Median day of death [8]: 14
Mortality [9]: 14 days
Total dose [10]: 0.5 mg/kg
Total dose [11]: 1 mg/kg
ILS at 0.5 mg/kg [12]: 27%
Toxicity [13]: 0
ILS at 0.75 mg/kg [14]: 19%
Survivors [15]: 0
Survivors [16]: 0
Total dose [17]: 0.5 mg/kg
Total dose [18]: 0.8 mg/kg
Total dose [19]: 1.6 mg/kg
Survivors [20]: 0
Total dose [21]: 0.5 mg/kg
ILS at 0.25 mg/kg [22]: 18%
Survivors [23]: 0
Survivors [24]: 1
Survivors [25]: 0
Change in body weight [26]: -0.9 g mouse-1
ILS at 0.25 mg/kg [27]: 58%
ILS at 0.5 mg/kg [28]: 108%
Toxicity [29]: 0
Toxicity related death [29]: 0
